Test results: ChEMBL document CHEMBL3525912, “Sulfation of 4-hydroxy toremifene: individual variability, isoform specificity, and contribution to toremifene pharmacogenomics” (Drug Metab Dispos, 2012)

How the values were obtained:
[1] = substrate: CN(C)CCOc1ccc(/C(=C(/CCCl)c2ccccc2)c2ccc(O)cc2)cc1; assay: Activity of human SULT1A1 expressed in escherichia coli assessed as enzyme-mediated 4-(4-chloro-1-(4-(2-(dimethylamino)ethoxy)phenyl)-2-phenylbut-1-enyl)phenyl hydrogen sulfate formation after 15 mins by Michaelis-Menten equation in presence of 20 uM PAPS; type: ADME
Method in brief: (§1)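 Purified E. coli-expressed human enzyme (DEAE-Sepharose, ~80% pure; activity per total protein) incubated with 0.1–30 µM 4-OH-TOR, 20 µM PAPS, 50 mM potassium phosphate pH 6.2, 15 min at 37 °C. Reaction started with enzyme, stopped with acetonitrile:acetic acid (96:4). Sulfate quantified by radio-HPLC. Triplicate runs, corrected with a no-substrate control. Low substrate range chosen to limit substrate inhibition.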

[2] = substrate: CN(C)CCOc1ccc(/C(=C(/CCCl)c2ccccc2)c2ccc(O)cc2)cc1; assay: Activity of human SULT1E1 expressed in escherichia coli assessed as enzyme-mediated 4-(4-chloro-1-(4-(2-(dimethylamino)ethoxy)phenyl)-2-phenylbut-1-enyl)phenyl hydrogen sulfate formation after 15 mins by Michaelis-Menten equation in presence of 20 uM PAPS; type: ADME; method in brief: as §1

B1: Sulfotransferase 1A1 (Homo sapiens) (protein)
chain: MELIQDTSRPPLEYVKGVPLIKYFAEALGPLQSFQARPDDLLISTYPKSGTTWVSQILDMIYQGGDLEKCHRAPIFMRVPFLEFKAPGIPSGMETLKDTPAPRLLKTHLPLALLPQTLLDQKVKVVYVARNAKDVAVSYYHFYHMAKVHPEPGTWDSFLEKFMVGEVSYGSWYQHVQEWWELSRTHPVLYLFYEDMKENPKREIQKILEFVGRSLPEETVDFVVQHTSFKEMKKNPMTNYTTVPQEFMDHSISPFMRKGMAGDWKTTFTVAQNERFDADYAEKMAGCSLSFRSEL
Work on B1 yielded a Km [1] of 2.6 µM and a Vmax [1] of 0.0085 µmol/min.

B2: Sulfotransferase 1E1 (Homo sapiens) (protein)
chain: MNSELDYYEKFEEVHGILMYKDFVKYWDNVEAFQARPDDLVIATYPKSGTTWVSEIVYMIYKEGDVEKCKEDVIFNRIPFLECRKENLMNGVKQLDEMNSPRIVKTHLPPELLPASFWEKDCKIIYLCRNAKDVAVSFYYFFLMVAGHPNPGSFPEFVEKFMQGQVPYGSWYKHVKSWWEKGKSPRVLFLFYEDLKEDIRKEVIKLIHFLERKPSEELVDRIIHHTSFQEMKNNPSTNYTTLPDEIMNQKLSPFMRKGITGDWKNHFTVALNEKFDKHYEQQMKESTLKFRTEI
B2 was tested, and the Km [2] was 6.4 µM and the Vmax [2] was 0.0055 µmol/min.
